Test results from PubChem BioAssay AID1748 (Sanford-Burnham Center for Chemical Genomics, 2009).
Calls of active or inactive are those of the source.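 The calls were made as follows: active = Cell killing by compound with TRAIL above both separate effects added together, at all three tested doses; inactive = the rest.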

Test system: MCF7 TRAIL potentiation, ATPlite luminescence, 24 h
Experiment: TRAIL cytotoxicity enhancement in resistant cancer cells, confirmation, cell-based, MCF7, ATPlite luminescence, 24 h (AID 1748)
Settings: stronger effect = higher value
Method in brief: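 Measured by: ATPlite luminescence | Assay system: TRAIL-resistant MCF7 cells | Schedule: 24 h settling, 4 h compound, 24 h TRAIL, 37 °C | Probe or stimulus: TRAIL, added after compound pretreatment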

[1] = compound alone 1.25 uM, at 1.25 µM
[2] = compound alone 2.5 uM, at 2.5 µM
[3] = compound alone, no TRAIL, at 5 µM
[4] = compound plus TRAIL 1.25 uM, at 1.25 µM
[5] = compound plus TRAIL 2.5 uM, at 2.5 µM

SMILES | cytotoxicity with TRAIL (at 5 µM) | cytotoxicity [1] | cytotoxicity [2] | cytotoxicity [3] | cytotoxicity with TRAIL [4] | cytotoxicity with TRAIL [5]
CSc1nc(-c2ccccc2)nc(C(Cl)Cl)n1 | 82% (inactive) | 0% | 36% | 55% | 55% | 74%
CCSc1nc(-c2ccccc2)nc(C(Cl)Cl)n1 | 72% | 0% | 0% | 28% | 44% | 52%
CSc1nc(-c2ccc(C)cc2)nc(C(Cl)Cl)n1 | 57% (inactive) | 0% | 8% | 26% | 37% | 48%
